Data published in ChEMBL document CHEMBL2203235, “Optimization of a natural product-based class of γ-secretase modulators” (J Med Chem, 2012).
Values belong to the molecule of their own block, whether it stands above or below them.

Experiments:
CHO-2B7 = assay: Modulation of gamma secretase in CHO-2B7 cells assessed as reduction in amyloid beta 42 level at 4 uM after 5 hrs by MSD ELISA; type: cell-based; parameters: scale not given: the % may be the effect or the level left; details: Cricetulus griseus
[1] = Modulation of gamma secretase in CHO-2B7 cells assessed as reduction in amyloid beta 42 level after 5 hrs by MSD ELISA; type: cell-based; details: Cricetulus griseus, CHO-2B7, 5 h
Mus musculus [2] = assay: Antialzheimer activity in CD1 mouse assessed as reduction in amyloid beta 42 level at 100 mg/kg, po at 6 hrs relative to vehicle-treated control; type: functional; parameters: scale not given: the % may be the effect or the level left
Outline: (§1)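 CD-1 mice received a single IP or PO dose (n = 12 per group) and were sampled at 6 h. Plasma and brain drug concentrations were measured in μM. Aβ42, Aβ40 and Aβ38 in brain homogenate are expressed as percent lowering versus vehicle. Statistical significance was assessed against vehicle.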

Mus musculus [3] = assay: Antialzheimer activity in CD1 mouse assessed as reduction in amyloid beta 38 level at 100 mg/kg, po at 6 hrs relative to vehicle-treated control; type: functional; parameters: scale not given: the % may be the effect or the level left; outline: as §1
Mus musculus [4] = assay: Antialzheimer activity in CD1 mouse assessed as reduction in amyloid beta 42 level at 10 mg/kg, po QD for 5 days at 8 hrs post-last dose relative to vehicle-treated control; parameters: scale not given: the % may be the effect or the level left
Mus musculus [5] = assay: Antialzheimer activity in CD1 mouse assessed as reduction in amyloid beta 40 level at 10 mg/kg, po QD for 5 days at 8 hrs post-last dose relative to vehicle-treated control; parameters: scale not given: the % may be the effect or the level left
Mus musculus [6] = assay: Antialzheimer activity in CD1 mouse assessed as reduction in amyloid beta 40 level at 50 mg/kg, po QD for 5 days at 8 hrs post-last dose relative to vehicle-treated control; parameters: scale not given: the % may be the effect or the level left
CHO [7] = assay: Modulation of gamma secretase in CHO cells expressing human APP assessed as reduction amyloid beta (1 to 38) level at 2 uM after 6 hrs by LC/MS/MS analysis relative to control; type: cell-based; parameters: scale not given: the % may be the effect or the level left; details: Cricetulus griseus
Outline: (§2)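 Cells were treated at 3 μM or 2 μM. Secreted Aβ peptides (Aβ37, 38, 39, 40, 42) were quantified by immunoprecipitation followed by LC/MS/MS. Changes are expressed relative to vehicle-treated cells.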

CHO [8] = assay: Modulation of gamma secretase in CHO cells expressing human APP assessed as increase in amyloid beta (1 to 37) level at 2 uM after 6 hrs by LC/MS/MS analysis relative to control; type: cell-based; details: Cricetulus griseus; outline: as §2
Mus musculus [9] = assay: Antialzheimer activity in CD1 mouse assessed as reduction in amyloid beta 42 level at 30 mg/kg, po at 6 hrs relative to vehicle-treated control; type: functional; parameters: scale not given: the % may be the effect or the level left; outline: as §1
SUP-T1 = assay: Inhibition of notch-mediated NICD release in human SUP-T1 cells at 4 uM after 18 hrs by immunoblotting assay; type: cell-based
[10] = Modulation of gamma secretase in CHO-2B7 cells assessed as reduction in amyloid beta 38 level after 5 hrs by MSD ELISA; type: cell-based; details: Cricetulus griseus, CHO-2B7, 5 h
Mus musculus [11] = assay: Antialzheimer activity in CD1 mouse assessed as reduction in amyloid beta 40 level at 30 mg/kg, po at 6 hrs relative to vehicle-treated control; type: functional; parameters: scale not given: the % may be the effect or the level left; outline: as §1
Mus musculus [12] = assay: Antialzheimer activity in CD1 mouse assessed as reduction in amyloid beta 40 level at 100 mg/kg, po at 6 hrs relative to vehicle-treated control; type: functional; parameters: scale not given: the % may be the effect or the level left; outline: as §1
CHO [13] = assay: Modulation of gamma secretase in CHO cells expressing human APP assessed as reduction in amyloid beta (1 to 42) level at 2 uM after 6 hrs by LC/MS/MS analysis relative to control; type: cell-based; parameters: scale not given: the % may be the effect or the level left; details: Cricetulus griseus; outline: as §2
CHO [14] = assay: Modulation of gamma secretase in CHO cells expressing human APP assessed as amyloid beta (1 to 40) level at 2 uM after 6 hrs by LC/MS/MS analysis (reference value: 10.2 ng); type: cell-based; details: Cricetulus griseus; outline: as §2
Mus musculus [15] = assay: Antialzheimer activity in CD1 mouse assessed as reduction in amyloid beta 38 level at 30 mg/kg, po at 6 hrs relative to vehicle-treated control; type: functional; parameters: scale not given: the % may be the effect or the level left; outline: as §1
Mus musculus [16] = assay: Antialzheimer activity in CD1 mouse assessed as reduction in amyloid beta 38 level at 10 mg/kg, po QD for 5 days at 8 hrs post-last dose relative to vehicle-treated control; parameters: scale not given: the % may be the effect or the level left
Mus musculus [17] = assay: Antialzheimer activity in CD1 mouse assessed as reduction in amyloid beta 38 level at 50 mg/kg, po QD for 5 days at 8 hrs post-last dose relative to vehicle-treated control; parameters: scale not given: the % may be the effect or the level left
[18] = Inhibition of gamma secretase in CHO-2B7 cells assessed as reduction in total amyloid beta level after 5 hrs by MSD ELISA; type: cell-based; details: Cricetulus griseus, CHO-2B7, 5 h
[19] = Modulation of gamma secretase in CHO-2B7 cells assessed as reduction in amyloid beta 40 level after 5 hrs by MSD ELISA; type: cell-based; details: Cricetulus griseus, CHO-2B7, 5 h
CHO [20] = assay: Modulation of gamma secretase in CHO cells expressing human APP assessed as increase in amyloid beta (1 to 39) level at 2 uM after 6 hrs by LC/MS/MS analysis relative to control; type: cell-based; details: Cricetulus griseus; outline: as §2

IC50 [1]: 0.07 µM
Structure (SMILES): C[C@@H]1C[C@H]([C@H](O)C(C)(C)O)O[C@H]2[C@H]1[C@@]1(C)CC[C@@]34C[C@@]35CC[C@H](O[C@H]3CN(C(=O)CC6CC6)CCO3)C(C)(C)[C@@H]5CC[C@H]4[C@]1(C)[C@H]2O
Activity (CHO-2B7): 40%

Structure (SMILES): CCO[C@@H]([C@H]1C[C@@H](C)[C@H]2[C@H](O1)[C@H](O)[C@@]1(C)[C@@H]3CC[C@H]4C(C)(C)[C@@H](O[C@H]5CN(C6CN(C)C6)CCO5)CC[C@@]45C[C@@]35CC[C@]21C)C(C)(C)O
Activity (Mus musculus [2]): 26%
Activity (Mus musculus [3]): 31%
Activity (Mus musculus [4]): 9%
Activity (Mus musculus [5]): 7%
Activity (Mus musculus [6]): 10%
Activity (CHO [7]): 33%
Activity (CHO [8]): 380%
Activity (Mus musculus [9]): 16%
inhibition (SUP-T1): 0%
IC50 [10]: 0.16 µM
Activity (Mus musculus [11]): 9%
Activity (Mus musculus [12]): 15%
Activity (CHO [13]): 83%
IC50 [1]: 0.1 µM
Activity (CHO [14]): 11.4 ng
Activity (Mus musculus [15]): 16%
Activity (Mus musculus [16]): 13%
Activity (Mus musculus [17]): 38%
IC50 [18]: 14 µM
IC50 [19]: 2.1 µM
Activity (CHO [20]): 530%
